Experimental data as given in ChEMBL document CHEMBL1123006, “Synthesis and cytotoxic activity of hydroxylated derivatives of olivacine in relation with their biotransformation” (1985).

Tests used:
Mus musculus [1] = assay: Cytotoxicity against L1210 leukemia cells administered through intraperitoneal route in mice; format: functional
L1210 [2] = assay: Antitumor activity against L1210 leukemia cells expressed as dose concentration that reduces number of cells by 50% after 48 hrs exposure to drug.; format: functional; details: Mus musculus, L1210, 48 h; read-out: ID50 (the source's name)
Outline: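 L1210 leukemia cells grown in vitro with drug for 48 h; cell number counted against untreated control; ID50 taken as the concentration cutting cell number by 50%.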

Rattus norvegicus [3] = species on record: Rattus norvegicus; assay: Non induced rat hepatic microsomal hydroxylation in vitro; format: functional; details: Liver
Outline: (§1)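 Liver microsomes from male Sprague–Dawley rats given only vehicle ip (sunflower oil or 0.9% NaCl). Microsomes 0.5 mg protein/mL in Tris-HCl 0.02 M pH 7.4 with 1.15% KCl; olivacine acetate at five levels, 5–50 µM; NADPH 1 mg/mL; 37 °C, 5 min. Butanol extract, HPLC; Km/Vmax by Lineweaver-Burk; two rats.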

Rattus norvegicus [4] = species on record: Rattus norvegicus; assay: Phenobarbital induced rat hepatic microsomal hydroxylation in vitro; format: functional; details: Liver
Outline: as §1, with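 “phenobarbital 80 mg/kg/day” for “only vehicle”, “in” for “(sunflower oil or”, “NaCl for 3 days, killed 2 days after last dose.” for “NaCl).”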

Rattus norvegicus [5] = species on record: Rattus norvegicus; assay: Benzo[a]pyrene induced rat hepatic microsomal hydroxylation in vitro; format: functional; details: Liver
Outline: as §1, with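 “benzo[a]pyrene 20 mg/kg/day” for “only vehicle”, “in sunflower” for “(sunflower”, “for 2 days, killed 2 days after last dose.” for “or 0.9% NaCl).”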

L1210 [6] = assay: Antitumor efficiency against L1210 leukemia cells expressed as % increase in life span (ILS) 24 hrs after ip grafting (10e5 cells); format: functional, Mus musculus
Outline: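 DBA/2 mice given 10^5 L1210 cells intraperitoneally, then a single ip drug dose 24 h later. ILS = (median survival of treated − median survival of controls) / median survival of controls × 100.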

Mus musculus [7] = assay: Highest nonlethal dose against mice administered through intraperitoneal route; format: functional

Compound	LD0 (Mus musculus [1])	IC50 (L1210 [2])	Km (Rattus norvegicus [3])	Km (Rattus norvegicus [4])	Km (Rattus norvegicus [5])	ILS (L1210 [6])	Vmax (Rattus norvegicus [3])	Vmax (Rattus norvegicus [4])	LD0 (Mus musculus [7])	Vmax (Rattus norvegicus [5])
Cc1c2ccncc2c(C)c2c1[nH]c1ccccc12 [ELLIPTECINE]	50 mg/kg	990 nM	–	–	–	–	–	–	–	–
Cc1nccc2c(C)c3[nH]c4c(O)cccc4c3cc12	–	12800 nM	29.4 µM	41.4 µM	29 µM	–	–	–	–	–
Cc1nccc2c(C)c3[nH]c4ccccc4c3cc12	250 mg/kg	2030 nM	–	–	–	35%	–	–	–	–
Cc1nccc2c(C)c3[nH]c4ccc(O)cc4c3cc12	–	60 nM	25 µM	40 µM	22.2 µM	39%	0.58 nM/min	1.28 nM/min	50 mg/kg	7.14 nM/min
